Numbering of substitutions follows the chain as printed. ≈ marks a conversion by molar mass, not a printed value. Where two headings read alike, the source gives them in different places.
Experiments:
[1] = molecular target: E. coli LeuRS (EcLeuRS) (Escherichia coli, UniProt P07813); experiment: Aminoacylation inhibition; assay type: biochemical
Outline: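 Aminoacylation at 37°C with [3H]leucine, started with 4 mM ATP, in Tris-HCl pH 7.5 buffer. Each LeuRS was used at equal activity, i.e. forming 10 pmol Leu-tRNALeu in 5 min. At least six test-compound concentrations were tested. IC50 was taken from a fitted dose-response curve, as the mean of at least two independent experiments.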

[2] = tested on: S. pneumoniae; experiment: Broth microdilution MIC, S. pneumoniae; assay type: cell-based; details: Streptococcus pneumoniae, 24 h, read-out: MIC, Bacteria, S. pneumoniae
Outline: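 S. pneumoniae clinical isolate, from paediatric community-acquired pneumonia. CLSI M7-A7 broth microdilution in Mueller Hinton broth with 2.5% lysed sheep blood, inoculum about 2 × 10^8 CFU/mL. Serial test-compound dilutions, 37°C for 24 h. MIC was the lowest concentration suppressing visible growth.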

[3] = tested on: E. coli; experiment: Broth microdilution MIC, E. coli; assay type: cell-based; details: Escherichia coli
Outline: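 Broth microdilution per CLSI M7-A7 in Mueller Hinton broth. About […] E. coli was exposed to serial test-compound dilutions for 24 h at 37°C. MIC was the lowest concentration suppressing visible growth. Ampicillin was used to monitor susceptibility.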

[4] = molecular target: T1, SpLeuRS (Streptococcus pneumoniae serotype 4, UniProt Q97SS0); experiment: Inhibitory kinetics of SpLeuRS aminoacylation; assay type: biochemical; details: for Ki: 2 nM SpLeuRS
T1 sequence (Q97SS0 1-833): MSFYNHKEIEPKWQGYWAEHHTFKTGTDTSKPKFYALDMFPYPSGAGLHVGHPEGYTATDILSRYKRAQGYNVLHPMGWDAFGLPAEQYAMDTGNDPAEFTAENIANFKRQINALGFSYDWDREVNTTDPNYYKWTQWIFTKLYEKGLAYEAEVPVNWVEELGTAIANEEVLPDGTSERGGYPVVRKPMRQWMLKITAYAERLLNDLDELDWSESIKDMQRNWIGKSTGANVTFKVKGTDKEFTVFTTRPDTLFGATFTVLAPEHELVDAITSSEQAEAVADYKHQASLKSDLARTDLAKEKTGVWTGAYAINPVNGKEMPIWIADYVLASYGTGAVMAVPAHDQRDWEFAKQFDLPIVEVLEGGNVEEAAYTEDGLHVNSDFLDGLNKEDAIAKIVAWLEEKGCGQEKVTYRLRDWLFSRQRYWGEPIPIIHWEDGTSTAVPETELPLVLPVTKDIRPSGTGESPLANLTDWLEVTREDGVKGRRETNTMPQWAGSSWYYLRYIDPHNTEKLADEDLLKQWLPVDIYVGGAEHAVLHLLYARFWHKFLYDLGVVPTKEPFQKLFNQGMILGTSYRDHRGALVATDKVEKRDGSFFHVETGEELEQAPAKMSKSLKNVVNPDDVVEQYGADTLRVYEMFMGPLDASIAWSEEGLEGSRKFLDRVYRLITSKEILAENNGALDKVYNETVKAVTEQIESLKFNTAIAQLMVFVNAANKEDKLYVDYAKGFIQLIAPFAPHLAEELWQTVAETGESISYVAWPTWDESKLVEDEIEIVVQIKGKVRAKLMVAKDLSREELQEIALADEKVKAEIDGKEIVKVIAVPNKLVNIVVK
Outline: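 Test compound at 0, 2 or 8 μM. Substrate-velocity data were linearized by reciprocal fitting into Lineweaver-Burk plots to derive kinetic constants and inhibition mode.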

[5] = molecular target: T1, SpLeuRS; experiment: ATP-PPi exchange; assay type: biochemical; details: 200 μM ZCL039
Outline: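 Leucine activation (ATP-PPi exchange) at 37°C with 10 nM N-His6 SpLeuRS, expressed in E. coli BL21(DE3) and Ni-NTA purified. Run with or without test compound in DMSO. The [32P]ATP formed was separated and counted. Means of three independent experiments.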

[6] = molecular target: T2, SpLeuRS Y332D (Streptococcus pneumoniae serotype 4, UniProt Q97SS0, Y332D); experiment: Aminoacylation by SpLeuRS Y332D mutant; assay type: biochemical; details: 50 μM ZCL039
T2 sequence (Q97SS0 1-833 Y332D): T1 sequence (Q97SS0 1-833) with Y332D
Outline: (§1)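 Aminoacylation at 37°C, started with 4 mM ATP. Point mutants were made by site-directed mutagenesis. The MmLinker chimera has CP1 Lys226–Thr411 replaced by a nonapeptide. Means of three independent experiments.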

[7] = tested on: SpLeuRS-MmLinker; experiment: Aminoacylation by SpLeuRS-MmLinker chimeric mutant; assay type: biochemical, Streptococcus pneumoniae; details: 50 μM ZCL039
Outline: as §1

Sequence of E. coli LeuRS (EcLeuRS) (P07813 whole entry): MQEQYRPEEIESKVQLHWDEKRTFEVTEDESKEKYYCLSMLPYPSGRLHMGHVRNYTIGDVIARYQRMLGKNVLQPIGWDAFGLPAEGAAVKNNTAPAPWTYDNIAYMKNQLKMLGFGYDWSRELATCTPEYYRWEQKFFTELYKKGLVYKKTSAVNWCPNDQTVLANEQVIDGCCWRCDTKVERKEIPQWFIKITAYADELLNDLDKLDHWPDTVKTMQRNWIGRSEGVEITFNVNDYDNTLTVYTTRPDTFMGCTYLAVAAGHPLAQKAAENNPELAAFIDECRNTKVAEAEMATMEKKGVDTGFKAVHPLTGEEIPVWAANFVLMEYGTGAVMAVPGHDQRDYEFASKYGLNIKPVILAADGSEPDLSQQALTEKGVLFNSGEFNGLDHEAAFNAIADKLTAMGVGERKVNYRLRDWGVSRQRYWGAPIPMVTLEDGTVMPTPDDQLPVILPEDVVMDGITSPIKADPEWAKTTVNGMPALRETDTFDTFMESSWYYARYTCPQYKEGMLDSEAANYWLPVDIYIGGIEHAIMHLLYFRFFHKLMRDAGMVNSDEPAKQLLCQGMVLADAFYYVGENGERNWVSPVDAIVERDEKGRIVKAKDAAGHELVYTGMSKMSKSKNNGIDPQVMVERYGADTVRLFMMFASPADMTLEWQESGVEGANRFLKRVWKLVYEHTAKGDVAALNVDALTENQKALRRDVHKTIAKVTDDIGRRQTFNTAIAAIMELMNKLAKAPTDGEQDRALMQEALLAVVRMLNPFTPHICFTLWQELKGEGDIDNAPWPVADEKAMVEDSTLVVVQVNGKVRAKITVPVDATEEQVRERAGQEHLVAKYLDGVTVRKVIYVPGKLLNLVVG

## OB1OCc2ccc(C(O)c3ccccc3)cc21 (stereo not drawn) [ZCL039, [6-(1-phenyl-1-hydroxylmethyl)]-1,3-dihydro-1-hydroxy-2,1-benzoxaborole]
[1]
  IC50: 8.25 ± 1.2 µM
[1]; printed as higher
  IC50 towards SpLeuRS relative to EcLeuRS: 5 fold
[2]
  MIC: 5 µg/mL (≈ 20.8 µM)
[3]; 24 h, read-out: MIC, Bacteria, E. coli
  MIC: 60 µg/mL (≈ 250 µM)
[3]; read-out: MIC, E. coli strains containing pET30a
  MIC: 60 µg/mL (≈ 250 µM)
[4]; +2 μM ZCL039
  kcat of SpLeuRS, substrate ATP: 6.35 ± 0.65 s⁻¹
  kcat of SpLeuRS, substrate Leu: 6.44 ± 0.55 s⁻¹
  kcat of SpLeuRS, substrate SptRNALeu: 6.62 ± 0.48 s⁻¹
[4]; +8 μM ZCL039
  kcat of SpLeuRS, substrate ATP: 2.80 ± 0.32 s⁻¹
  kcat of SpLeuRS, substrate Leu: 2.61 ± 0.16 s⁻¹
  kcat of SpLeuRS, substrate SptRNALeu: 2.89 ± 0.24 s⁻¹
[4]; substrate ATP
  Ki: 2.63 ± 0.26 µM
[4]; substrate Leu
  Ki: 2.65 ± 0.22 µM
[4]; Km unaffected, maximum rates decreased
  Mode of inhibition with respect to ATP and Leu: noncompetitive
[4]; apparent Km and rate both reduced
  Mode of inhibition with regard to tRNALeu: uncompetitive
[5]
  Effect on PPi exchange activity of SpLeuRS: not affected
[6]
  Effect on synthetic activity of Y332D mutant: did not affect
[7]
  Effect on tRNA charging activity of SpLeuRS-MmLinker: not affected

From publication PMC3747510 (Scientific Reports, 2013)
